ChEMBL document CHEMBL3769392, “Synthesis, antiproliferative activities, and computational evaluation of novel isocoumarin and 3,4-dihydroisocoumarin derivatives” (Eur J Med Chem, 2016)
Values after ≈ are worked out from the molar mass of the structure shown.

Tested on: MCF7
Test: Antiproliferative activity against human MCF7 cells after 48 hrs by SRB assay
Type: functional
Details: MCF7, 48 h
How it was run: (§1)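 Cells kept in RPMI 1640 with 5% FBS and 1% penicillin/streptomycin at 37 °C, 5% CO2, and used at passages 5–12. Seeded at 3 to 5 x 10^4 cells/mL and exposed 48 h to 0.25, 2.5, 25 and 250 µg/mL in DMSO/RPMI (final DMSO ≤ 0.25%). Doxorubicin 0.025–25 µg/mL served as positive control. Fixed with 50% TCA at T0 and at endpoint, SRB protein read at 540 nm. Growth was T0-corrected and GI50 taken by non-linear regression.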

| GI50 [mg/L] | Compound |
| --- | --- |
| 25.8 (≈ 110 µM) | COc1ccc2cc(CCCO)oc(=O)c2c1 |
| 32.3 (≈ 105 µM) | CCCCCOCCCC1Cc2ccc(OC)cc2C(=O)O1 (racemic) |
| 250 (≈ 1200 µM) | COc1ccc2c(c1)C(=O)OC(CO)C2 (racemic) |
| 18.6 (≈ 46.9 µM) | COc1ccc2c(c1)C(=O)OC(CCCSc1nnnn1-c1ccccc1)C2 (racemic) |

Tested on: HaCaT
Test: Selectivity index, ratio of GI50 for human HaCaT cells to GI50 for human NCI-ADR-RES cells
Type: functional
Details: not given

| Compound | RatioGI50 |
| --- | --- |
| COc1ccc2cc(CCCO)oc(=O)c2c1 | 1.03 |
| CCCCCOCCCC1Cc2ccc(OC)cc2C(=O)O1 (racemic) | 0.76 |
| COc1ccc2c(c1)C(=O)OC(CCCSc1nnnn1-c1ccccc1)C2 (racemic) | >1.89 |

Tested on: not listed separately
Test: Antiproliferative activity against human PC3 cells after 48 hrs by SRB assay
Type: functional
Details: PC-3, 48 h
How it was run: as §1

| Compound | GI50 [mg/L] |
| --- | --- |
| COc1ccc2cc(CCCO)oc(=O)c2c1 | 25.9 (≈ 111 µM) |
| CCCCCOCCCC1Cc2ccc(OC)cc2C(=O)O1 (racemic) | 29.5 (≈ 96.3 µM) |
| COc1ccc2c(c1)C(=O)OC(CO)C2 (racemic) | 175 (≈ 842 µM) |
| COc1ccc2c(c1)C(=O)OC(CCCSc1nnnn1-c1ccccc1)C2 (racemic) | 45.1 (≈ 114 µM) |

Tested on: HaCaT
Test: Selectivity index, ratio of GI50 for human HaCaT cells to GI50 for human U251 cells
Type: functional
Details: not given

| Compound | RatioGI50 |
| --- | --- |
| COc1ccc2cc(CCCO)oc(=O)c2c1 | 1 |
| CCCCCOCCCC1Cc2ccc(OC)cc2C(=O)O1 (racemic) | 1 |

Tested on: HaCaT
Test: Selectivity index, ratio of GI50 for human HaCaT cells to GI50 for human HT-29 cells
Type: functional
Details: not given

| Compound | RatioGI50 |
| --- | --- |
| COc1ccc2cc(CCCO)oc(=O)c2c1 | 1 |
| CCCCCOCCCC1Cc2ccc(OC)cc2C(=O)O1 (racemic) | 0.74 |
| COc1ccc2c(c1)C(=O)OC(CCCSc1nnnn1-c1ccccc1)C2 (racemic) | >18.25 |

Tested on: NCI-H460
Test: Antiproliferative activity against human NCI-H460 cells after 48 hrs by SRB assay
Type: functional
Details: NCI-H460, 48 h
How it was run: as §1

| GI50 [mg/L] | Compound |
| --- | --- |
| 29.1 (≈ 124 µM) | COc1ccc2cc(CCCO)oc(=O)c2c1 |
| 33.7 (≈ 110 µM) | CCCCCOCCCC1Cc2ccc(OC)cc2C(=O)O1 (racemic) |
| ≥ 250 | COc1ccc2c(c1)C(=O)OC(CO)C2 (racemic) |
| ≥ 250 | COc1ccc2c(c1)C(=O)OC(CCCSc1nnnn1-c1ccccc1)C2 (racemic) |

Tested on: HT-29
Test: Antiproliferative activity against human HT-29 cells after 48 hrs by SRB assay
Type: functional
Details: HT-29, 48 h
How it was run: as §1

| GI50 [mg/L] | Compound |
| --- | --- |
| 29.1 (≈ 124 µM) | COc1ccc2cc(CCCO)oc(=O)c2c1 |
| 43.5 (≈ 142 µM) | CCCCCOCCCC1Cc2ccc(OC)cc2C(=O)O1 (racemic) |
| ≥ 250 | COc1ccc2c(c1)C(=O)OC(CO)C2 (racemic) |
| 13.7 (≈ 34.6 µM) | COc1ccc2c(c1)C(=O)OC(CCCSc1nnnn1-c1ccccc1)C2 (racemic) |

Tested on: U-251
Test: Antiproliferative activity against human U251 cells after 48 hrs by SRB assay
Type: functional
Details: U-251, 48 h
How it was run: as §1

| GI50 [mg/L] | Compound |
| --- | --- |
| 28.9 (≈ 123 µM) | COc1ccc2cc(CCCO)oc(=O)c2c1 |
| 32.2 (≈ 105 µM) | CCCCCOCCCC1Cc2ccc(OC)cc2C(=O)O1 (racemic) |
| ≥ 250 | COc1ccc2c(c1)C(=O)OC(CO)C2 (racemic) |
| ≥ 250 | COc1ccc2c(c1)C(=O)OC(CCCSc1nnnn1-c1ccccc1)C2 (racemic) |

Tested on: NCI-H460
Test: Selectivity index, ratio of GI50 for human HaCaT cells to GI50 for human NCI-H460 cells
Type: functional
Details: not given

| Compound | RatioGI50 |
| --- | --- |
| COc1ccc2cc(CCCO)oc(=O)c2c1 | 1 |
| CCCCCOCCCC1Cc2ccc(OC)cc2C(=O)O1 (racemic) | 0.96 |

Tested on: not listed separately
Test: Antiproliferative activity against human NCI-ADR-RES cells after 48 hrs by SRB assay
Type: functional
Details: not given
How it was run: as §1

| Compound | GI50 [mg/L] |
| --- | --- |
| COc1ccc2cc(CCCO)oc(=O)c2c1 | 28.1 (≈ 120 µM) |
| CCCCCOCCCC1Cc2ccc(OC)cc2C(=O)O1 (racemic) | 42.3 (≈ 138 µM) |
| COc1ccc2c(c1)C(=O)OC(CO)C2 (racemic) | ≥ 250 |
| COc1ccc2c(c1)C(=O)OC(CCCSc1nnnn1-c1ccccc1)C2 (racemic) | 132 (≈ 333 µM) |

Tested on: HaCaT
Test: Selectivity index, ratio of GI50 for human HaCaT cells to GI50 for human 786-0 cells
Type: functional
Details: not given

| Compound | RatioGI50 |
| --- | --- |
| COc1ccc2cc(CCCO)oc(=O)c2c1 | 1.08 |
| CCCCCOCCCC1Cc2ccc(OC)cc2C(=O)O1 (racemic) | 1.01 |

Tested on: HaCaT
Test: Selectivity index, ratio of GI50 for human HaCaT cells to GI50 for human PC3 cells
Type: functional
Details: not given

| Compound | RatioGI50 |
| --- | --- |
| COc1ccc2cc(CCCO)oc(=O)c2c1 | 1.12 |
| CCCCCOCCCC1Cc2ccc(OC)cc2C(=O)O1 (racemic) | 1.09 |
| COc1ccc2c(c1)C(=O)OC(CO)C2 (racemic) | >1.43 |
| COc1ccc2c(c1)C(=O)OC(CCCSc1nnnn1-c1ccccc1)C2 (racemic) | >5.54 |

Tested on: HaCaT
Test: Selectivity index, ratio of GI50 for human HaCaT cells to GI50 for human MCF7 cells
Type: functional
Details: not given

| Compound | RatioGI50 |
| --- | --- |
| COc1ccc2cc(CCCO)oc(=O)c2c1 | 1.12 |
| CCCCCOCCCC1Cc2ccc(OC)cc2C(=O)O1 (racemic) | 1 |
| COc1ccc2c(c1)C(=O)OC(CO)C2 (racemic) | >1 |
| COc1ccc2c(c1)C(=O)OC(CCCSc1nnnn1-c1ccccc1)C2 (racemic) | >13.44 |

Tested on: 786-0
Test: Antiproliferative activity against human 786-0 cells after 48 hrs by SRB assay
Type: functional
Details: 786-0, 48 h
How it was run: as §1

| GI50 [mg/L] | Compound |
| --- | --- |
| 26.9 (≈ 115 µM) | COc1ccc2cc(CCCO)oc(=O)c2c1 |
| 31.9 (≈ 104 µM) | CCCCCOCCCC1Cc2ccc(OC)cc2C(=O)O1 (racemic) |
| ≥ 250 | COc1ccc2c(c1)C(=O)OC(CO)C2 (racemic) |
| ≥ 250 | COc1ccc2c(c1)C(=O)OC(CCCSc1nnnn1-c1ccccc1)C2 (racemic) |

Tested on: not listed separately
Test: Cytotoxicity against human HaCaT cells after 48 hrs by SRB assay
Type: cell-based
Details: not given
How it was run: as §1

| Compound | GI50 at 48 h [mg/L] |
| --- | --- |
| COc1ccc2cc(CCCO)oc(=O)c2c1 | 29 (≈ 124 µM) |
| CCCCCOCCCC1Cc2ccc(OC)cc2C(=O)O1 (racemic) | 32.3 (≈ 105 µM) |
| COc1ccc2c(c1)C(=O)OC(CO)C2 (racemic) | ≥ 250 |
| COc1ccc2c(c1)C(=O)OC(CCCSc1nnnn1-c1ccccc1)C2 (racemic) | ≥ 250 |
